{
  "source": "paper PMC9306620",
  "about": "(Clinical Pharmacology in Drug Development, 2022)",
  "key": {"[1]": {"format": "in vivo, healthy participants", "settings": "200 mg, moderate-fat meal; for AUC(0-t) / AUC(0-inf) / Cmax: human, plasma, oral, geometric LS mean, part 1, analysis of variance, n = 18; for AUC(0-t): AUC0-t; for AUC(0-inf): AUC0-∞", "method_in_brief": "(§1)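 Randomized, open-label, single-dose crossover in healthy adults aged 18–55, with periods separated by a ≥7-day washout. Each oral 200 mg dose was given as two 100-mg units. Plasma was sampled 40 min predose and 1–96 h postdose and assayed by UHPLC-MS/MS. Noncompartmental parameters used actual sampling times. ln-AUC0-t, AUC0-∞ and Cmax were analysed by linear mixed-effects model (treatment, period, sequence fixed; participant random) with 90% CIs.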"}, "[2]": {"assay": "Part 2: food effect on plasma pharmacokinetics of the tablet formulation", "format": "in vivo, healthy participants", "settings": "for AUC(0-t) / AUC(0-inf) / Cmax: human, plasma, oral, 200 mg, geometric LS mean, part 2, analysis of variance; for AUC(0-t): AUC0-t; for AUC(0-inf): AUC0-∞", "method_in_brief": "as §1"}, "[3]": {"assay": "Part 1: safety and tolerability", "format": "in vivo, healthy participants", "settings": "N = 18", "method_in_brief": "(§2)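 Safety followed a single oral 200 mg dose given as two 100-mg capsules or tablets. Adverse events, clinical laboratory tests, vital signs, 12-lead ECG and physical examination were monitored. The safety population was all participants receiving ≥1 dose, summarized descriptively by treatment. AEs occurring later than last treatment + 5 days were not counted. The investigator assessed each AE for drug relatedness.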"}, "[4]": {"assay": "Part 2: safety and tolerability", "format": "in vivo, healthy participants", "settings": "for Adverse events: abdominal distention (drug related) / Adverse events: anxiety / Adverse events: any event / Adverse events: diarrhea (drug related) / Adverse events: dysmenorrhea / Adverse events: eye irritation / Adverse events: rash maculopapular (drug related, led to withdrawal): part 2, tablet 200 mg", "method_in_brief": "as §2"}, "[5]": {"settings": "cited from earlier work"}, "HIV-1": {"tested_on": "HIV-1", "settings": "200-mg dose, treatment-naive adults with HIV-1, phase IIa; cited from earlier work"}, "[6]": {"tested_on": "uridine diphosphate glucuronosyltransferase 1A1", "settings": "in vitro; cited from earlier work"}, "[7]": {"tested_on": "organic anion-transporting polypeptide 1B3", "settings": "in vitro; cited from earlier work"}, "HIV-1 subtypes": {"tested_on": "HIV-1 subtypes", "settings": "in vitro; cited from earlier work"}, "[8]": {"settings": "drug interaction studies; cited from earlier work"}, "[9]": {"settings": "tablet 200 mg, high fat, n = 21"}, "[10]": {"settings": "tablet 200 mg, moderate fat, n = 20"}, "[11]": {"settings": "tablet 200 mg, high fat vs fasted, part 2"}, "[12]": {"settings": "tablet 200 mg, moderate fat vs fasted, part 2"}},
  "note": "“And” between values parts separate entries of the source, which are not always exact repeats. Equal entries are not always repeated. Where two headings read alike, the source gives them in different places.",
  "data": [
    {"smiles": "C=C(C)[C@@H]1CC[C@]2(NCCN3CCS(=O)(=O)CC3)CC[C@]3(C)[C@H](CC[C@@H]4[C@@]5(C)CC=C(C6=CC[C@@](CF)(C(=O)O)CC6)C(C)(C)[C@@H]5CC[C@]43C)[C@@H]12", "note": "[GSK3640254]", "values": [
      {"measurement": "AUC(0-t)", "setting": "[1]; capsule", "result": 33700, "unit": "ng·h/mL"},
      {"measurement": "AUC(0-t)", "setting": "[1]; tablet", "result": 33800, "unit": "ng·h/mL"},
      {"measurement": "AUC(0-inf)", "setting": "[1]; capsule", "result": 36900, "unit": "ng·h/mL"},
      {"measurement": "AUC(0-inf)", "setting": "[1]; tablet", "result": 36900, "unit": "ng·h/mL"},
      {"measurement": "Cmax", "setting": "[1]; capsule", "result": 1200, "unit": "ng/mL"},
      {"measurement": "Cmax", "setting": "[1]; tablet", "result": 1310, "unit": "ng/mL"},
      {"measurement": "AUC0-t, geometric LS mean ratio", "setting": "[1]; tablet vs capsule, part 1", "result": 1.00},
      {"measurement": "AUC0-∞, geometric LS mean ratio", "setting": "[1]; tablet vs capsule, part 1", "result": 0.998},
      {"measurement": "Cmax, geometric LS mean ratio", "setting": "[1]; tablet vs capsule, part 1", "result": 1.09},
      {"measurement": "AUC(0-t)", "setting": "[2]; tablet 200 mg, fasted, n = 13", "result": 12200, "unit": "ng·h/mL"},
      {"measurement": "AUC(0-t)", "setting": "[2]; [9]", "result": 34100, "unit": "ng·h/mL"},
      {"measurement": "AUC(0-t)", "setting": "[2]; [10]", "result": 38500, "unit": "ng·h/mL"},
      {"measurement": "AUC(0-inf)", "setting": "[2]; tablet 200 mg, fasted, n = 10", "result": 14200, "unit": "ng·h/mL"},
      {"measurement": "AUC(0-inf)", "setting": "[2]; [9]", "result": 36900, "unit": "ng·h/mL"},
      {"measurement": "AUC(0-inf)", "setting": "[2]; [10]", "result": 41600, "unit": "ng·h/mL"},
      {"measurement": "Cmax", "setting": "[2]; tablet 200 mg, fasted, n = 13", "result": 351, "unit": "ng/mL"},
      {"measurement": "Cmax", "setting": "[2]; [9]", "result": 1080, "unit": "ng/mL"},
      {"measurement": "Cmax", "setting": "[2]; [10]", "result": 1440, "unit": "ng/mL"},
      {"measurement": "AUC0-t, geometric LS mean ratio compared with fasted conditions", "setting": "[2]; [11]", "result": 2.79},
      {"measurement": "AUC0-∞, geometric LS mean ratio compared with fasted conditions", "setting": "[2]; [11]", "result": 2.59},
      {"measurement": "Cmax, geometric LS mean ratio compared with fasted conditions", "setting": "[2]; [11]", "result": 3.08},
      {"measurement": "mean Cmax, fold higher than under fasted conditions", "setting": "[2]; tablet 200 mg, high-fat conditions, part 2", "result": "~3", "unit": "fold"},
      {"measurement": "AUC0-t, geometric LS mean ratio compared with fasted conditions", "setting": "[2]; [12]", "result": 3.15},
      {"measurement": "AUC0-∞, geometric LS mean ratio compared with fasted conditions", "setting": "[2]; [12]", "result": 2.93},
      {"measurement": "Cmax, geometric LS mean ratio compared with fasted conditions", "setting": "[2]; [12]", "result": 4.10},
      {"measurement": "mean estimate for CL/F, lower than under fasted conditions", "setting": "[2]; tablet 200 mg, moderate- or high-fat conditions, part 2", "result": "> 60", "unit": "%"},
      {"measurement": "mean Cmax, fold higher than under fasted conditions", "setting": "[2]; tablet 200 mg, moderate-fat conditions, part 2", "result": "≈ 4 fold"},
      {"measurement": "t1/2, arithmetic mean (SD)", "setting": "[2]; tablet, single dose 200 mg, fasted conditions, part 2, n = 10", "result": "25.9 (3.33) hour"},
      {"measurement": "t1/2, arithmetic mean (SD)", "setting": "[2]; tablet, single dose 200 mg, high-fat conditions, part 2, N = 21", "result": "25.1 (4.18) hour"},
      {"measurement": "t1/2, geometric mean (%CVb)", "setting": "[2]; tablet, single dose 200 mg, moderate-fat conditions, part 2, N = 20", "result": "24.9 (18.0) hour"},
      {"measurement": "Adverse events: abdominal distention (drug related)", "setting": "[3]; part 1, capsule 200 mg", "result": "0 n (%)"},
      {"measurement": "Adverse events: anxiety", "setting": "[3]; part 1, capsule 200 mg", "result": "0 n (%)"},
      {"measurement": "Adverse events: diarrhea (drug related)", "setting": "[3]; part 1, capsule 200 mg", "result": "0 n (%)"},
      {"measurement": "Adverse events: dysmenorrhea", "setting": "[3]; part 1, capsule 200 mg", "result": "0 n (%)"},
      {"measurement": "Adverse events: eye irritation", "setting": "[3]; part 1, capsule 200 mg", "result": "0 n (%)"},
      {"measurement": "Adverse events: rash maculopapular (drug related, led to withdrawal)", "setting": "[3]; part 1, capsule 200 mg", "result": "0 n (%)"},
      {"measurement": "Adverse events: abdominal distention (drug related)", "setting": "[3]; part 1, tablet 200 mg", "result": "0 n (%)"},
      {"measurement": "Adverse events: anxiety", "setting": "[3]; part 1, tablet 200 mg", "result": "0 n (%)"},
      {"measurement": "Adverse events: any event", "setting": "[3]; part 1, tablet 200 mg", "result": "1 (6) n (%)"},
      {"measurement": "Adverse events: diarrhea (drug related)", "setting": "[3]; part 1, tablet 200 mg", "result": "0 n (%)"},
      {"measurement": "Adverse events: dysmenorrhea", "setting": "[3]; part 1, tablet 200 mg", "result": "0 n (%)"},
      {"measurement": "Adverse events: eye irritation", "setting": "[3]; part 1, tablet 200 mg", "result": "1 (6%) n (%) and 1 (6) n (%)"},
      {"measurement": "Adverse events: rash maculopapular (drug related, led to withdrawal)", "setting": "[3]; part 1, tablet 200 mg", "result": "0 n (%)"},
      {"measurement": "Adverse events: abdominal distention (drug related)", "setting": "[4]; fasted, N = 19", "result": "0 n (%)"},
      {"measurement": "Adverse events: anxiety", "setting": "[4]; fasted, N = 19", "result": "0 n (%)"},
      {"measurement": "Adverse events: any event", "setting": "[4]; fasted, N = 19", "result": "0 n (%)"},
      {"measurement": "Adverse events: diarrhea (drug related)", "setting": "[4]; fasted, N = 19", "result": "0 n (%)"},
      {"measurement": "Adverse events: dysmenorrhea", "setting": "[4]; fasted, N = 19", "result": "0 n (%)"},
      {"measurement": "Adverse events: eye irritation", "setting": "[4]; fasted, N = 19", "result": "0 n (%)"},
      {"measurement": "Adverse events: rash maculopapular (drug related, led to withdrawal)", "setting": "[4]; fasted, N = 19", "result": "0 n (%)"},
      {"measurement": "Adverse events: abdominal distention (drug related)", "setting": "[4]; high fat, N = 21", "result": "1 (5) n (%)"},
      {"measurement": "Adverse events: anxiety", "setting": "[4]; high fat, N = 21", "result": "1 (5) n (%)"},
      {"measurement": "Adverse events: any event", "setting": "[4]; high fat, N = 21", "result": "5 (24%) n (%) and 5 (24) n (%)"},
      {"measurement": "Adverse events: diarrhea (drug related)", "setting": "[4]; high fat, N = 21", "result": "2 n (%) and 2 (10) n (%)"},
      {"measurement": "Adverse events: dysmenorrhea", "setting": "[4]; high fat, N = 21", "result": "1 (5) n (%)"},
      {"measurement": "Adverse events: eye irritation", "setting": "[4]; high fat, N = 21", "result": "0 n (%)"},
      {"measurement": "Adverse events: rash maculopapular (drug related, led to withdrawal)", "setting": "[4]; high fat, N = 21", "result": "1 (5) n (%)"},
      {"measurement": "Adverse events: abdominal distention (drug related)", "setting": "[4]; moderate fat, N = 20", "result": "0 n (%)"},
      {"measurement": "Adverse events: anxiety", "setting": "[4]; moderate fat, N = 20", "result": "0 n (%)"},
      {"measurement": "Adverse events: any event", "setting": "[4]; moderate fat, N = 20", "result": "0 n (%)"},
      {"measurement": "Adverse events: diarrhea (drug related)", "setting": "[4]; moderate fat, N = 20", "result": "0 n (%)"},
      {"measurement": "Adverse events: dysmenorrhea", "setting": "[4]; moderate fat, N = 20", "result": "0 n (%)"},
      {"measurement": "Adverse events: eye irritation", "setting": "[4]; moderate fat, N = 20", "result": "0 n (%)"},
      {"measurement": "Adverse events: rash maculopapular (drug related, led to withdrawal)", "setting": "[4]; moderate fat, N = 20", "result": "0 n (%)"},
      {"measurement": "participants reporting AEs considered related to the study treatment", "setting": "[4]; part 2, tablets 200 mg, high-fat conditions", "result": 10, "unit": "%"},
      {"measurement": "highest incidence of adverse events", "setting": "[4]; tablet 200 mg, high-fat conditions", "result": 24, "unit": "%"},
      {"measurement": "estimated half-life", "setting": "[5]; 200-mg dose, healthy participants", "result": "approximately 22.6 hours"},
      {"measurement": "tolerability", "setting": "[5]; phase I studies in healthy participants, headache most common AE", "result": "generally well tolerated"},
      {"measurement": "reduction in plasma HIV-1 RNA", "setting": "HIV-1", "result": "approximately 2 log10"},
      {"measurement": "inhibition of uridine diphosphate glucuronosyltransferase 1A1", "setting": "[6]", "result": "inhibitor"},
      {"measurement": "inhibition of organic anion-transporting polypeptide 1B3", "setting": "[7]", "result": "inhibitor"},
      {"measurement": "inhibition across various HIV-1 subtypes", "setting": "HIV-1 subtypes", "result": "broad‐spectrum potent inhibition"},
      {"measurement": "effect on the pharmacokinetics of combined oral contraceptives", "setting": "[8]", "result": "no meaningful effect"},
      {"measurement": "effect on the pharmacokinetics of dolutegravir", "setting": "[8]", "result": "no meaningful effect"},
      {"measurement": "effect on the pharmacokinetics of tenofovir alafenamide", "setting": "[8]", "result": "no meaningful effect"}
    ]}
  ]
}
